≈ marks a conversion by molar mass, not a printed value.

Series [1] concerns Mycobacterium intracellulare. Kind of series: Antimicrobial activity against Mycobacterium intracellulare. Format: functional.
For series [2], the system named is Mycobacterium tuberculosis. Kind of series: Antimicrobial activity against Mycobacterium tuberculosis H37Rv ATCC 27294 expressing luciferase reporter gene assessed as growth inhibition at 0.1 uM after 6 days by luminometry relative to control. Format: functional. The following applies: H37Rv ATCC 27294, 144 h, read-out: GI. The procedure, abridged: (§1)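 Single-concentration screen of the luminescent H37Rv reporter strain in 7H9-10% FCS, inoculated at 50,000 RLU/ml, 6 days at 37 °C. Luminescence was read after n-decanal addition. Percent inhibition is versus the untreated culture, as the mean of triplicate cultures.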
Background: In a reporter assay the amount or activity of a reporter protein is the signal.

Series [3] can be described thus: Therapeutic index, ratio of IC50 for human HepG2/C3A cells to GI50 for Mycobacterium tuberculosis H37Rv ATCC 27294. It counts as cell-based. The following applies: read-out: TI. Summed up: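 TI is NI50/GI50. NI50 came from a neutral red uptake assay in C3A hepatocytes (40,000 cells/well, 24 h exposure at 37 °C, 3 h dye, OD 530 nm with 620 nm reference): the concentration reducing dye uptake by 50%. GI50 came from the 6-day luminescent H37Rv assay.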

The next series concerns Mycobacterium ulcerans. Kind of series: Antimicrobial activity against Mycobacterium ulcerans 1615 expressing luciferase reporter gene assessed as growth inhibition after 6 days by luminometry. Format: functional. The following applies: Mycobacterium ulcerans, 1615, 144 h. The procedure, abridged: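 Luminescent M. ulcerans 1615 carrying pSMT1 luciferase plasmid, grown at 32 °C in 7H9 with 10% OADC and 0.2% glycerol. Serial dilutions from 10 mM DMSO stocks in 7H9 + 10% FCS; bacteria dosed at 50,000 RLU/ml, triplicate wells. After 6 days, light read over 10 s following 1% n-decanal in ethanol. GI50 taken at 50% growth reduction versus untreated culture.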

Series [4] is described as follows: Antimicrobial activity against Mycobacterium avium subsp. avium ATCC 19698 expressing luciferase reporter gene assessed as growth inhibition after 6 days by luminometry. It counts as functional. The note with it: ATCC 19698, 144 h.
The subject of series [5] is Mycobacterium avium subsp. paratuberculosis. Briefly: Antimicrobial activity against Mycobacterium avium subsp. paratuberculosis ATCC 15769 expressing luciferase reporter gene assessed as growth inhibition after 6 days by luminometry. Format: functional. The following applies: ATCC 15769, 144 h.
Series [6] concerns Mycobacterium tuberculosis. Kind of series: Antimicrobial activity against Mycobacterium tuberculosis H37Rv ATCC 27294 expressing luciferase reporter gene assessed as growth inhibition after 6 days by luminometry. It counts as functional. The note with it: H37Rv ATCC 27294, 144 h. The procedure, abridged: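 Luminescent H37Rv (pSMT1, V. harveyi luciferase) was declumped by filtration, adjusted to 50,000 RLU/ml in 7H9-10% FCS, and exposed to serial compound dilutions in triplicate for 6 days at 37 °C. Light was read for 10 s after adding 1% n-decanal. GI50 is the concentration giving 50% growth reduction versus untreated culture.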

Series [7] deals with Mycobacterium tuberculosis. Kind of series: Antimicrobial activity against Mycobacterium tuberculosis H37Rv ATCC 27294 expressing luciferase reporter gene infected in mouse J774 macrophages assessed as intracellular growth inhibition at 0.5 uM after 4 days by luminometry relative to untreated control. Format: functional. The note with it: H37Rv ATCC 27294, J774, 96 h, read-out: GI. Summed up: (§2)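 J774.A1 murine macrophages were seeded at 40,000 cells/well, recovered overnight and infected with luminescent H37Rv. From 24 h post-infection, cells were treated for 4 days in DMEM with penicillin and fungizone, without gentamicin. Growth was read by luminescence after 1% n-decanal and expressed as percent inhibition versus untreated, in triplicate. Macrophage viability was checked by trypan blue.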

Series [8] can be described thus: Cytotoxicity against human HepG2/C3A cells after 24 hrs by neutral red dye uptake assay. It counts as cell-based.
The test system of series [9] is Mycobacterium tuberculosis. Briefly: Antimicrobial activity against Mycobacterium tuberculosis H37Rv ATCC 27294 expressing luciferase reporter gene infected in mouse J774 macrophages assessed as intracellular growth inhibition at 2 uM after 4 days by luminometry relative to untreated control. It counts as functional. The note with it: H37Rv ATCC 27294, J774, 96 h, read-out: GI. The procedure, abridged: as §2

Series [10] relates to Mycobacterium tuberculosis. Briefly: Antimicrobial activity against Mycobacterium tuberculosis H37Rv ATCC 27294 expressing luciferase reporter gene assessed as growth inhibition at 1 uM after 6 days by luminometry relative to control. Format: functional. The following applies: H37Rv ATCC 27294, 144 h, read-out: GI. The procedure, abridged: as §1
For series [11], the system named is Mycobacterium tuberculosis. Kind of series: Antimicrobial activity against Mycobacterium tuberculosis H37Rv ATCC 27294 expressing luciferase reporter gene assessed as growth inhibition at 10 uM after 6 days by luminometry relative to control. It counts as functional. The note with it: H37Rv ATCC 27294, 144 h, read-out: GI. Summed up:
as §1

For series [12], the system named is Mycobacterium tuberculosis. Kind of series: Antimicrobial activity against Mycobacterium tuberculosis H37Rv ATCC 27294 expressing luciferase reporter gene infected in mouse J774 macrophages assessed as intracellular growth inhibition at 1 uM after 4 days by luminometry relative to untreated control. Format: functional. The note with it: H37Rv ATCC 27294, J774, 96 h, read-out: GI. The procedure, abridged:
as §2

The subject of series [13] is Mycobacterium tuberculosis. Kind of series: Antimicrobial activity against Mycobacterium tuberculosis H37Rv ATCC 27294 expressing luciferase reporter gene assessed as reduction in bacterial count after 6 days by luminometry. It counts as functional. The note with it: H37Rv ATCC 27294, 144 h. The procedure, abridged: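 MIC by serial dilution in the 6-day luminescent H37Rv assay (7H9-10% FCS, 50,000 RLU/ml inoculum, triplicate wells, n-decanal read-out). MIC is the concentration giving at least one log10 reduction in signal versus the untreated control.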

The MIC is the smallest concentration in the dilution series that meets the test's criterion for growth inhibition. Regarding `CCOc1nc2c3c(ncc(Br)c3c1Br)-c1ccccc1C2=O`, the MIC in series [1] came to 25 µg/mL (≈ 57.6 µM).

One may read the GI50 as the concentration at which growth is held to half of that of the control. The IC50 is the concentration that gives 50% inhibition. Lower therefore signals greater potency in that assay. Broadly, the MIC90 is the lowest concentration that inhibits either 90% of growth or 90% of the strains tested, depending on the study. On to `CN(C)/C=C/c1nc(-c2ccc(F)cc2)cc2c1C(=O)c1ccccc1C2=O`, for which the inhibition of growth at 0.1 µM in series [2] was 35%. Moreover, in series [3], the selectivity ratio came out at 91. Moreover, the GI50 came to 7.49 µM with Mycobacterium ulcerans, 3.65 µM in [4], 3.23 µM in series [5] and 0.41 µM in [6]. Besides, the inhibition of growth at 0.5 µM in series [7] turned out to be 10.2%. In series [8], this compound showed a 50% inhibitory concentration (IC50) of 37.3 µM. Further, the inhibition of growth at 2 µM in series [9] worked out at 60.5%. In addition, the inhibition of growth at 1 µM in series [10] worked out at 92%; in series [12], 27.3%. In addition, the inhibition of growth at 10 µM in series [11] was found to be 100%. Further, the MIC90 in series [13] is 0.88 µM (≈ 0.328 µg/mL).

For the compound `CN(C)/C=C/c1nc(-c2ccc(Cl)cc2)cc2c1C(=O)c1ccccc1C2=O`, the inhibition of growth at 0.1 µM in [2] was determined as 34%. Moreover, the selectivity ratio in series [3] worked out at 34.2. Further, the 50% growth inhibitory concentration (GI50) was 7.69 µM with Mycobacterium ulcerans, 3.88 µM in [4], 3.95 µM in series [5] and 0.55 µM in series [6]. Besides, the inhibition of growth at 0.5 µM in series [7] was determined as 19.8%. In [8], this compound gave an IC50 of 18.8 µM. Further, in series [9], the inhibition of growth at 2 µM was found to be 54.4%. Besides, the inhibition of growth at 1 µM in [10] was 91%; in series [12], 35.6%. Also, in [11], the inhibition of growth at 10 µM was 100%. For the same compound, in series [13], the MIC90 was determined as 1.1 µM (≈ 0.428 µg/mL).

On to `Cc1ccc(-c2cc3c(c(/C=C/N(C)C)n2)C(=O)c2ccccc2C3=O)cc1`, for which the inhibition of growth at 0.1 µM in series [2] was found to be 39%. Besides, the selectivity ratio in [3] was 40.4. In addition, the GI50 in the series on Mycobacterium ulcerans was 8.59 µM; in series [4], 3.69 µM; in [5], 4.83 µM; in series [6], 0.69 µM. Besides, in series [7], the inhibition of growth at 0.5 µM worked out at 15.9%. This compound displayed an IC50 in series [8] of 27.9 µM. Further, the inhibition of growth at 2 µM in [9] came to 48.7%. Besides, the inhibition of growth at 1 µM in [10] came to 100%; in series [12] it was 36.2%. Moreover, the inhibition of growth at 10 µM in [11] worked out at 100%. Besides, the MIC90 in series [13] is 1.5 µM (≈ 0.553 µg/mL).

For the compound `CCc1ccnc2c1C(=O)c1ccccc1C2=O`, in series [1], the minimal inhibitory concentration (MIC) came out at 12.5 µg/mL (≈ 52.7 µM).

In series [1], `O=C1c2ccccc2-c2nccc3c2c1nc1ccccc13` [BENZOSAMPANGINE] displayed a minimal inhibitory concentration (MIC) of 0.39 µg/mL (≈ 1.38 µM).

In turn, `Cc1ccnc2c1C(=O)c1ccccc1C2=O` [CLEISTOPHOLINE] gave an MIC in series [1] of 12.5 µg/mL (≈ 56 µM).

Turning to `CO[C@H]1/C=C/O[C@@]2(C)Oc3c(C)c(O)c4c(O)c(c(/C=N/N5CCN(C)CC5)c(O)c4c3C2=O)NC(=O)/C(C)=C\C=C\[C@H](C)[C@H](O)[C@@H](C)[C@@H](O)[C@@H](C)[C@H](OC(C)=O)[C@@H]1C` [RIFAMPIN], the inhibition of growth at 0.1 µM in [2] amounted to 99%. Also, in series [6], the GI50 worked out at 0.03 µM. Also, 0.5 µg/mL (≈ 0.608 µM) was the least that counted as inhibitory in series [1] (MIC). For the same compound, the inhibition of growth at 1 µM in series [10] turned out to be 100%. Moreover, in [11], the inhibition of growth at 10 µM came out at 100%. The MIC90 in series [13] was determined as 0.12 µM (≈ 0.0988 µg/mL).

Turning to `O=C1c2ccccc2-c2nccc3ccnc1c23` [SAMPANGINE], in [1], the MIC was determined as 0.78 µg/mL (≈ 3.36 µM).

As to `CN[C@@H]1[C@H](O[C@H]2[C@H](O[C@H]3[C@H](O)[C@@H](O)[C@H](N=C(N)N)[C@@H](O)[C@@H]3N=C(N)N)O[C@@H](C)[C@]2(O)C=O)O[C@@H](CO)[C@H](O)[C@H]1O` [STREPTOMYCIN], the MIC in [1] was 2 µg/mL (≈ 3.44 µM).

These data come from ChEMBL document CHEMBL2434878, “Synthesis and antimycobacterial activity of analogues of the bioactive natural products sampangine and cleistopholine” (Eur J Med Chem, 2013).
